Activity calls are given as the source filed them. No cut-off for these calls is given here.
What was measured:
[1] = species on record: Homo sapiens; experiment: Activation of LPS-induced NF-kappaB activity in human THP1-Blue-NF-kappaB cells assessed as increase in SEAP reporter activity at 5 uM incubated for 20 hrs by quanti-blue SEAP assay relative to control
In short: (§1)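 THP1-Blue NF-κB cells, 10^5/well, in RPMI with 10% FBS, pen/strep and Normocin. Compound (5 μM single point or graded concentrations, 0.05% DMSO) is added together with LPS; methods give final LPS 10 μg/mL, table footnote gives 10 ng/mL. Supernatant SEAP is read after 20 h by QuantiBlue colorimetry at 630 nm.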

[2] = species on record: Homo sapiens; experiment: Activation of IFNalpha signalling in human ISRE-bla-THP1 cells assessed as increase in type-1 IFN-alpha induced ISRE activity at 5 uM preincubated for 16 hrs followed by CCF4-AM substrate addition and measured after 3 hrs by FRET based assay relative to control; assay type: cell-based
In short: (§2)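 ISRE-bla THP-1 cells, 5×10^4/well, in RPMI with 10% dialyzed FBS, 0.1 mM non-essential amino acids, 1 mM pyruvate and pen/strep. Cells are co-treated with IFN-α (final 100 U/mL) and compound: 5 μM single point or graded concentrations, 0.05% DMSO. After 16 h, CCF4-AM is added for 3 h at RT in the dark.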

[3] = Activation of LPS-induced NF-kappaB activity in human THP1-Blue-NF-kappaB cells assessed as increase in SEAP reporter activity incubated for 20 hrs by quanti-blue SEAP assay; in short: as §1
[4] = Activation of IFNalpha signalling in human ISRE-bla THP1 cells assessed as increase in type-1 IFN-alpha induced ISRE activity preincubated for 16 hrs followed by CCF4-AM substrate addition and measured after 3 hrs by FRET based assay; assay type: cell-based; settings: THP-1; in short: as §2
[5] = species on record: Mus musculus; experiment: Co-adjuvanticity in ovalbumin immunized C57BL/6 mouse assessed as increase in OVA-specific IgG titers in blood at 100 nmol co-immunized with adjuvant MPLA and ovalbumin antigen on day 0 and 21 and measured on day 21 by ELISA; assay type: functional, organism-based
In short: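 C57BL/6 mice, 7–9 weeks old, n=8/group, immunized on days 0 and 21 with ovalbumin (20 μg/animal), MPLA (10 μg/animal) and compound (100 nmol/animal). Bled on day 21; OVA-specific IgG titers measured by ELISA.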

[6] = Systemic toxicity in ovalbumin immunized C57BL/6 mouse assessed as behavioural changes at 50 nmol co-immunized with adjuvant MPLA and ovalbumin antigen on day 0 and 21; settings: in vivo
In short: (§3)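 C57BL/6 mice, 7–9 weeks old, n=8/group, immunized intramuscularly (gastrocnemius) on days 0 and 21 with ovalbumin (20 μg/animal), MPLA (10 ng/animal) and compound (50 nmol/animal). Systemic toxicity monitored as behaviour change and weight loss.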

[7] = Systemic toxicity in ovalbumin immunized C57BL/6 mouse assessed as body weight loss at 50 nmol co-immunized with adjuvant MPLA and ovalbumin antigen on day 0 and 21; settings: in vivo; in short: as §3
[8] = tested on: THP-1; experiment: Cytotoxicity against human THP1 cells assessed as reduction in cell viability at 5 uM incubated for 18 hrs by MTT assay relative to control; settings: thp-1, 18 h
[9] = Stability of the compound in DMSO; assay type: physicochemical
[10] = Prodrug conversion in RPMI assay medium supplemented with 10% dialyzed FBS, 100 U/ml penicillin and 100 ug/ml streptomycin assessed as N-(4-chloro-2,5-dimethoxyphenyl)-4-ethoxybenzene-sulfonamide release; assay type: ADME; settings: cattle

Row | Activity [1] | EC50 [3] | EC50 [4] | Stability [9] | Drug metabolism [10] | SMILES | Activity [2] | Activity [5] | Activity [6] | Activity [7] | Activity [8]
1 | 200% | 600 nM | 660 nM |  |  | CCOc1ccc(S(=O)(=O)Nc2cc(OC)c(Cl)cc2OC)cc1 | 200% | Active | Non-Toxic | Non-Toxic | 73.5%
2 | 226% | 1850 nM | 1400 nM |  |  | COc1ccc(S(=O)(=O)Nc2cc(OC)c(Cl)cc2OC)cc1 | 219% |  |  |  | 69.6%
3 | 131% |  |  |  |  | CCOc1ccc(S(=O)(=O)N(CCc2ccccc2)c2cc(OC)c(Cl)cc2OC)cc1 | 141% |  |  |  | 44%
4 | 98% |  |  |  |  | COc1cc(NS(=O)(=O)c2ccc(Oc3ccccc3)cc2)c(OC)cc1Cl | 95% |  |  |  | 91.3%
5 | 101% |  |  |  |  | CCCCOc1ccc(S(=O)(=O)Nc2cc(OC)c(Cl)cc2OC)cc1 | 106% |  |  |  | 95.3%

Further lines, the molecule ahead of its results:

Row | SMILES | Activity [1] | EC50 [3] | EC50 [4] | Stability [9] | Drug metabolism [10] | Activity [2] | Activity [5] | Activity [6] | Activity [7] | Activity [8]
6 | CCOc1ccc(S(=O)(=O)N(CCCN)c2cc(OC)c(Cl)cc2OC)cc1.Cl | 189% | 3320 nM | 3040 nM |  |  | 182% |  |  |  | 71%
7 | CCOc1ccc(S(=O)(=O)N(C(C)=O)c2cc(OC)c(Cl)cc2OC)cc1 | 184% |  |  | Stable | Metabolite_Detected | 244% |  |  |  | 72%
8 | CCOc1ccc(S(=O)(=O)Nc2cc(OC)c(Cl)c(OC)c2)cc1 | 179% |  |  |  |  | 218% |  |  |  | 71.4%
9 | COc1cc(NS(=O)(=O)c2ccc(OC)c(N=[N+]=[N-])c2)c(OC)cc1Cl | 104% |  |  |  |  | 104% |  |  |  | 87.2%
10 | C#CCCCN(c1cc(OC)c(Cl)cc1OC)S(=O)(=O)c1ccc(OCC)cc1 | 182% |  |  |  |  | 184% |  |  |  | 70.7%
11 | CCOc1ccc(S(=O)(=O)Nc2cc(OC)c(N)cc2OC)cc1 | 101% |  |  |  |  | 102% |  |  |  | 92.2%
12 | CCOc1ccc(S(=O)(=O)N(C)c2cc(OC)c(Cl)cc2OC)cc1 | 235% | 690 nM | 840 nM |  |  | 215% | Active | Non-Toxic | Non-Toxic | 74.5%
13 | CCNC(=O)CCCN(c1cc(OC)c(Cl)cc1OC)S(=O)(=O)c1ccc(OCC)cc1 | 206% |  |  |  |  | 137% |  |  |  | 78.2%
14 | CCOc1ccc(S(=O)(=O)N(CCCN)c2cc(OC)c(N=[N+]=[N-])cc2OC)cc1.Cl | 138% |  |  |  |  | 117% |  |  |  | 68.9%
